In ChEMBL document CHEMBL2424614, “A novel p-terphenyl derivative inducing cell-cycle arrest and apoptosis in MDA-MB-435 cells through topoisomerase inhibition” (Eur J Med Chem, 2013):
Active and inactive are the calls of the source. No cut-off for these calls is given here.

Tests used:
MDA-MB-435 [1] = experiment: Induction of apoptosis in human MDA-MB-435 cells assessed as morphological changes at 0.25 to 1 uM by DAPI staining-based fluorescence microscopy; format: functional, cell-based
In short: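 Treated MDA-MB-435 cells washed in ice-cold PBS, fixed 20 min in 4% paraformaldehyde, stained 30 min at 37 °C with DAPI (50 µg/mL) containing 100 µg/mL RNase A. After PBS washes, examined by fluorescence microscopy (excitation 340 nm, emission 488 nm).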

MDA-MB-435 [2] = experiment: Cell cycle arrest in human MDA-MB-435 cells assessed as increase in cyclin B1 expression at 0.25 to 1 uM after 12 to 24 hrs by Western blotting analysis; format: functional, cell-based
In short: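 Treated MDA-MB-435 cells lysed in ice-cold Tris-HCl pH 7.4 buffer with Triton, phosphatase and protease inhibitors. Lysates clarified, boiled in SDS loading buffer, run on 8-12% SDS-PAGE and blotted. Membranes blocked in 5% skim milk, probed with primary antibodies, then peroxidase secondaries with ECL detection. β-actin as loading control.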

Calf thymus DNA = experiment: Induction of DNA intercalation activity of calf thymus DNA topoisomerase 1 assessed as unwinding of pBR322 DNA up to 100 uM after 30 mins by Agarose gel electrophoresis; format: nucleic-acid assay; conditions: Bos taurus
In short: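 Relaxed pBR322 made by treating supercoiled plasmid with excess Topo I (10 units), then proteinase K digestion at 37 °C, phenol-chloroform extraction and ethanol precipitation. Incubated with compound 30 min at 37 °C, run on 1% agarose gel at 5 V/cm for 2 h in TAE, stained with 0.5 µg/mL ethidium bromide, viewed under UV.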

[3] = target: DNA topoisomerase 2-alpha (Homo sapiens) (UniProt P11388); experiment: Induction of recombinant human DNA topoisomerase 2-alpha poisoning activity using pBR322 as substrate assessed as appearance of linear DNA at 100 uM after 30 mins by Agarose gel electrophoresis
Sequence of DNA topoisomerase 2-alpha (Homo sapiens) (P11388 whole entry): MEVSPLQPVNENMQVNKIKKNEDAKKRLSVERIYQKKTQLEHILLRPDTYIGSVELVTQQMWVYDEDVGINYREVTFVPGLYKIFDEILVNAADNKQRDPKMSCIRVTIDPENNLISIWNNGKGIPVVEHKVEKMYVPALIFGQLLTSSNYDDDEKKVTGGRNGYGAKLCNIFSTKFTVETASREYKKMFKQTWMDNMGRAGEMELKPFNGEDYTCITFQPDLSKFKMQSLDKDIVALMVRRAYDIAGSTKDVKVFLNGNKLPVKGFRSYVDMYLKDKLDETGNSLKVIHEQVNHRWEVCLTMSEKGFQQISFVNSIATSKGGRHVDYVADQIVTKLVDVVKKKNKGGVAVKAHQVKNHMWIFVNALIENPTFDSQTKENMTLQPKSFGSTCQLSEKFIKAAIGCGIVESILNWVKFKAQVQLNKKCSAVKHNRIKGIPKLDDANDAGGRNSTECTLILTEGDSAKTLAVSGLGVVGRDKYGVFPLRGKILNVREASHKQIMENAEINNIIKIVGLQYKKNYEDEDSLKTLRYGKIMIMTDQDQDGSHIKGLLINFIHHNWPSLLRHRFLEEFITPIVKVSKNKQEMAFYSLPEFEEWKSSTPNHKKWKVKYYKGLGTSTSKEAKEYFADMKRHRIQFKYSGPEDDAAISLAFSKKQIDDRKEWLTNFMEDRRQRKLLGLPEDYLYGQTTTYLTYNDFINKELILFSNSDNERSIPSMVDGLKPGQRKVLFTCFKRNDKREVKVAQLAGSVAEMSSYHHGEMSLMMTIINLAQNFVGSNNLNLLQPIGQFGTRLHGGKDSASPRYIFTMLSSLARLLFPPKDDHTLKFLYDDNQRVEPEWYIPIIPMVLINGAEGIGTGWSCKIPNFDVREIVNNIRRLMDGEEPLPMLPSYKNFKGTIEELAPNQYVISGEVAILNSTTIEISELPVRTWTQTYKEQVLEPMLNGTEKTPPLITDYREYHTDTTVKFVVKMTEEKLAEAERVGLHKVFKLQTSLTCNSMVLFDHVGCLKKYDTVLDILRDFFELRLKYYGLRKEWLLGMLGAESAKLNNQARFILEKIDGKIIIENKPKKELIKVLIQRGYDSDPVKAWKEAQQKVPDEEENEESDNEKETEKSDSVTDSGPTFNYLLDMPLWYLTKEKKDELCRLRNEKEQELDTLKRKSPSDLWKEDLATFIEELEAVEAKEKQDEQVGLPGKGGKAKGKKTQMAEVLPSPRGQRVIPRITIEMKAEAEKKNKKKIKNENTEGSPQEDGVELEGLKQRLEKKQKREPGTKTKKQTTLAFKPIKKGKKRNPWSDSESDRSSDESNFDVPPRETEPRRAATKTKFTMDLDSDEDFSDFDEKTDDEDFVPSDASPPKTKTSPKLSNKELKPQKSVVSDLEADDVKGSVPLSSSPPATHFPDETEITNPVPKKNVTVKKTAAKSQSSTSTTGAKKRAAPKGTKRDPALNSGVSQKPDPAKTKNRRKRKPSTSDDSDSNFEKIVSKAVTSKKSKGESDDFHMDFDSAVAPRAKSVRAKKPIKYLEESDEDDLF
In short: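 Same format as the Topo IIα inhibition assay: 0.5 µg supercoiled pBR322 with 1 unit recombinant human Topo IIα. Incubated 37 °C for 30 min, stopped with 10% SDS, then proteinase K (50 µg/mL) for 20 min. Run on 1% agarose gel containing ethidium bromide, 5 V/cm, 2 h, TAE. Linear and nicked open circular DNA positions scored. At least duplicate.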

SMILES: Oc1ccc(-c2ccc(-c3ccc(O)c(O)c3)cc2)cc1
- Activity (MDA-MB-435 [1]): Active
- Activity (MDA-MB-435 [2]): Active
- Activity (Calf thymus DNA): inactive
- Activity [3]: inactive
